ChEMBL document CHEMBL3098021, “New anti-inflammatory cembranoid diterpenoids from the Vietnamese soft coral Lobophytum crassum” (Bioorg Med Chem Lett, 2014)

Tests used:
[1] = (§1) Inhibition of TNF-alpha-induced NF-kappaB transcriptional activation in human HepG2 cells preincubated for 1 hr followed by TNF-alpha challenge measured after 1 hr by luciferase reporter gene assay; format: cell-based
Outline: (§2)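 HepG2 cells were transfected with an NF-κB-responsive firefly luciferase reporter plasmid (minimal CMV promoter plus tandem NF-κB response elements) and stimulated with 10 ng/mL TNFα. Compounds were tested across a concentration range, with a DMSO vehicle control and sulfasalazine (1.0 µM) as positive control. Luciferase activity was read out, data are mean ± SD (n = 3), and IC50 was derived from the dose–response.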

HepG2 [2] = assay: Inhibition of TNF-alpha-induced iNOS mRNA expression in human HepG2 cells preincubated for 1 hr followed by TNF-alpha challenge measured after 6 hrs by RT-PCR analysis; format: functional, cell-based
HepG2 [3] = assay: Inhibition of TNF-alpha-induced COX2 mRNA expression in human HepG2 cells preincubated for 1 hr followed by TNF-alpha challenge measured after 6 hrs by RT-PCR analysis; format: functional, cell-based
HepG2 [4] = assay: as §1; format: cell-based; outline: as §2

Structure (SMILES) | IC50 [1] [µM] | inhibition (HepG2 [2]) | inhibition (HepG2 [3]) | inhibition (HepG2 [4])
C=C1CO[C@H]2/C=C(\C)CC[C@@H](O)[C@@](C)(O)C/C=C/[C@@](C)(O)CC[C@@]12O | > 20 |  |  | 
O=C(O)c1cc(/N=N/c2ccc(S(=O)(=O)Nc3ccccn3)cc2)ccc1O [SULFASALAZINE] | 0.9 |  |  | 
C/C1=C\[C@@H]2O[C@@H](O)[C@@]3(C)O[C@@]23CC/C(C)=C/CC[C@](C)(O)[C@H](O)CC1 | 6.63 | Dose-dependent effect | Dose-dependent effect | Dose-dependent effect

Further lines, with some results ahead:

IC50 [1] [µM] | Structure (SMILES) | inhibition (HepG2 [2]) | inhibition (HepG2 [3]) | inhibition (HepG2 [4])
6.3 | C/C1=C\[C@@H]2O[C@@H](O)[C@@]3(C)O[C@@]23CC/C(C)=C/CC[C@](C)(O)[C@@H](O)CC1 | Dose-dependent effect | Dose-dependent effect | Dose-dependent effect
> 20 | C=C1CO[C@H]2/C=C(\C)CC[C@@H](O)[C@@](C)(O)C/C=C/[C@](C)(O)CC[C@@]12O |  |  | 
